# Active and inactive are the calls of the source. The calls are words filed in the database; no cut-off is given here.
# How the values were obtained:
# [1] = Cytotoxicity against human Hep2 cells; assay type: cell-based; details: HEp-2 cells
# [2] = Inhibition of RSV A2 RNA-directed RNA polymerase L infected in human Hep2 cells assessed as reduction in virus-induced cytopathic effect measured after 5 days by resazurin dye based fluorescence assay; assay type: cell-based; details: human respiratory syncytial virus, HEp-2, 120 h
# How it was run: (§1)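 Read-out is cytopathic effect of RSV infection in HEp-2 cells. IC50 is the concentration reducing CPE by 50%. Values averaged from 2 experiments.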
# [3] = Inhibition of Respiratory syncytial virus B WST RNA-directed RNA polymerase L infected in human Hep2 cells assessed as reduction in virus-induced cytopathic effect measured after 6 days by resazurin dye based fluorescence assay; assay type: cell-based; details: HEp-2, 144 h; how it was run: as §1
# [4] = Antiviral activity against human respiratory syncytial virus A strain long infected in cotton rat assessed as reduction in plaque forming units in lungs at 0.33 to 3.3 mg/ml administered intranasally pretreated for 4 hrs followed by viral infection measured after 4 days; assay type: functional
# Phosphoprotein = Phosphoprotein (Human respiratory syncytial virus A (strain A2), UniProt P03421); test: (§2) Inhibition of Respiratory syncytial virus A2 protein P by luciferase reporter-based RSV minigenome assay
# [5] = target: Phosphoprotein (Human respiratory syncytial virus A (strain A2)) (UniProt P03421); test: as §2
# [6] = target: T1, Protein M2-1 (Human respiratory syncytial virus A (strain A2)) (UniProt P04545); test: Inhibition of Respiratory syncytial virus A2 M2-1 by luciferase reporter-based RSV minigenome assay
# T1 sequence (whole entry): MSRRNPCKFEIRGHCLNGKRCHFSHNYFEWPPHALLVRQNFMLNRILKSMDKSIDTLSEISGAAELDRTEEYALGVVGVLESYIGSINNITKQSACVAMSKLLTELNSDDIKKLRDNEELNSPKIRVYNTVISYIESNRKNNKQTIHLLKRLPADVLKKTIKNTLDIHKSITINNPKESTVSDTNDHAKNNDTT
# [7] = test system: Human respiratory syncytial virus A strain Long; test: Antiviral activity against human respiratory syncytial virus A strain long infected in cotton rat assessed as reduction in NS1 expression administered intranasally pretreated for 4 hrs followed by viral infection measured after 4 days by RT-qPCR analysis; assay type: functional
# [8] = test system: Human respiratory syncytial virus A2; test: Inhibition of Respiratory syncytial virus A2 RNA-directed RNA polymerase L by luciferase reporter-based RSV minigenome assay
# [9] = test system: Human respiratory syncytial virus A strain Long; test: Antiviral activity against human respiratory syncytial virus A strain long infected in cotton rat assessed as reduction in lung viral load administered intranasally pretreated for 4 hrs followed by viral infection measured after 4 days by plaque assay; assay type: functional
# [10] = test system: Human respiratory syncytial virus A2; test: Antiviral activity against Respiratory syncytial virus A2 infected in human Hep2 cells at 0.001 to 3.125 ug/ml after 6 passages; assay type: functional, cell-based
# Nucleoprotein = target: T2, Nucleoprotein (Human respiratory syncytial virus A (strain A2), UniProt P03418); test: (§3) Inhibition of Respiratory syncytial virus A2 protein N by luciferase reporter-based RSV minigenome assay
# T2 sequence (P03418 whole entry): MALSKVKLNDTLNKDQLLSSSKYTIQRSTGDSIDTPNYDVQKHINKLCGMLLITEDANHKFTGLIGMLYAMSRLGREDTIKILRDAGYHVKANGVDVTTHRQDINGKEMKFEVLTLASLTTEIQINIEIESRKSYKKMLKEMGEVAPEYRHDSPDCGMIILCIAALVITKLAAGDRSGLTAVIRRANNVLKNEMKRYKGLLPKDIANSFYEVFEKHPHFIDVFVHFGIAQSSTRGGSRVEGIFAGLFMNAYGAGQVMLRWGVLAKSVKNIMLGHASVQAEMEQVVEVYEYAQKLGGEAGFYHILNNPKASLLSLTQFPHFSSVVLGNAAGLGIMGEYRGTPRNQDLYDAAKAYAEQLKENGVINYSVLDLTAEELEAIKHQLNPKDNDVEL
# [11] = target: T3, Nucleoprotein (Human respiratory syncytial virus A (strain A2)) (UniProt P03418); test: as §3
# T3 sequence (whole entry): T2 sequence (P03418 whole entry)
# Chain of Phosphoprotein (Human respiratory syncytial virus A (strain A2)) (P03421 whole entry): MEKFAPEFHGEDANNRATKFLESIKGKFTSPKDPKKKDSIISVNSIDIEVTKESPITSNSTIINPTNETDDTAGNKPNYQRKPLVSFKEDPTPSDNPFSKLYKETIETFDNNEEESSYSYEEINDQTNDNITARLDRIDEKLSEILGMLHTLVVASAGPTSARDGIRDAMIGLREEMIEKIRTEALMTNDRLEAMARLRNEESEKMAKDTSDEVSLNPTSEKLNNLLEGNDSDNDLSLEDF
# Chain of Phosphoprotein (P03421 whole entry): as above
SMILES,CC50 [1],IC50 [2],IC50 [3],further results
Cc1ccc(C(=O)Nc2ccc(C(=O)N3CCc4cc(-c5nc6ccccc6[nH]5)sc4-c4ccccc43)cc2)c(N2CC3(CCOCC3)C2)n1,> 14600 nM,0.3 to 0.8 nM,5.2 to 13.1 nM,–
Cc1cnc(N2CC3(CCOCC3)C2)c(C(=O)Nc2ccc(C(=O)N3CCc4cc(-c5cc6ccccn6n5)sc4-c4ccccc43)cc2)c1,> 14600 nM,0.7 nM,8.1 nM,–
Cc1cnc(N2CC3(CCOCC3)C2)c(C(=O)Nc2ccc(C(=O)N3CCc4cc(-c5ncc(C)[nH]5)sc4-c4ccccc43)cc2)c1,> 15500 nM,0.7 nM,3.3 nM,–
O=C(NC1CC1)c1cc2c(s1)-c1ccccc1N(C(=O)c1ccc(NC(=O)c3cccnc3N3CC4(CCOCC4)C3)cc1)CC2,6410 nM,2.2 nM,286 nM,–
O=C(Nc1ccc(C(=O)N2CCc3cc(-c4nc5ccccc5[nH]4)sc3-c3ccccc32)cc1)c1ccc(C(F)(F)F)nc1N1CC2(CCOCC2)C1,> 13600 nM,7.3 nM,> 1360 nM,–
O=C(Nc1ccc(C(=O)N2CCc3cc(-c4nc5c(Cl)cccc5[nH]4)sc3-c3ccccc32)cc1)c1cccnc1N1CC2(CCOCC2)C1,> 14200 nM,0.8 nM,30.7 nM,–
O=C(Nc1ccc(C(=O)N2CCc3cc(-c4nc5cc(C(F)(F)F)ccc5[nH]4)sc3-c3ccccc32)cc1)c1cccnc1N1CC2(CCOCC2)C1,> 13600 nM,3.1 nM,> 1360 nM,–
O=C(Nc1ccccc1)c1cc2c(s1)-c1ccccc1N(C(=O)c1ccc(NC(=O)c3cccnc3N3CC4(CCOCC4)C3)cc1)CC2,> 14900 nM,0.5 nM,283 nM,–
Cc1cnc(N2CC3(CCOCC3)C2)c(C(=O)Nc2ccc(C(=O)N3CCc4cc(-c5nc(C)c(C)[nH]5)sc4-c4ccccc43)cc2)c1,> 15100 nM,1.6 nM,6.2 nM,–
O=C(Nc1ccc(C(=O)N2CCc3cc(-c4nc5cncnc5[nH]4)sc3-c3ccccc32)cc1)c1cccnc1N1CC2(CCOCC2)C1,> 14900 nM,13.1 nM,> 1500 nM,–
N#Cc1cccc2[nH]c(-c3cc4c(s3)-c3ccccc3N(C(=O)c3ccc(NC(=O)c5cccnc5N5CC6(CCOCC6)C5)cc3)CC4)nc12,> 14400 nM,0.6 nM,69 nM,–
Cc1cnc(N2CC3(CCOCC3)C2)c(C(=O)Nc2ccc(C(=O)N3CCc4cc(-c5nc6ccccc6[nH]5)sc4-c4ccccc43)cc2)c1,> 14600 nM,0.5 nM,5.2 nM,–
N#Cc1ccc2[nH]c(-c3cc4c(s3)-c3ccccc3N(C(=O)c3ccc(NC(=O)c5cccnc5N5CC6(CCOCC6)C5)cc3)CC4)nc2c1,> 14400 nM,0.5 nM,162 nM,–
Cc1ccnc(N2CC3(CCOCC3)C2)c1C(=O)Nc1ccc(C(=O)N2CCc3cc(-c4nc5ccccc5[nH]4)sc3-c3ccccc32)cc1,–,–,> 1470 nM,–
Cc1cnc(N2CC3(CCOCC3)C2)c(C(=O)Nc2ccc(C(=O)N3CCc4cc(-c5cn6ccccc6n5)sc4-c4ccccc43)cc2)c1,> 14600 nM,1.8 nM,14.4 nM,–
O=C(Nc1ccc(C(=O)N2CCc3cc(-c4nc5c(C(F)(F)F)cccc5[nH]4)sc3-c3ccccc32)cc1)c1cccnc1N1CC2(CCOCC2)C1,> 13600 nM,0.6 nM,38.8 nM,–
CCc1cnc(N2CC3(CCOCC3)C2)c(C(=O)Nc2ccc(C(=O)N3CCc4cc(-c5nc6ccccc6[nH]5)sc4-c4ccccc43)cc2)c1,> 14300 nM,0.7 nM,13.3 nM,–
O=C(Nc1ccc(C(=O)N2CCc3cc(-c4cc5ccccc5[nH]4)sc3-c3ccccc32)cc1)c1cccnc1N1CC2(CCOCC2)C1,> 15000 nM,1.5 nM,1020 nM,–
O=C(Nc1ccc(C(=O)N2CCc3cc(-c4nc5ccccc5[nH]4)sc3-c3ccccc32)cc1)c1cccnc1N1CC2(CCOCC2)C1,> 14900 nM,0.8 nM,59.8 nM,–
Cc1cnc(N2CC3(CCOCC3)C2)c(C(=O)Nc2ccc(C(=O)N3CCc4cc(-c5nc6cccc(F)c6[nH]5)sc4-c4ccccc43)cc2)c1,> 14300 nM,1.4 nM,2.1 nM,Activity [4]: <2.3 log10PFU; IC50 (Phosphoprotein): 2 nM; inhibition [5]: Dose-dependent effect; inhibition [6]: Dose-dependent effect; Activity [7]: Dose-dependent effect; inhibition [8]: Dose-dependent effect; Activity [9]: Active; Activity [10]: inactive; IC50 (Nucleoprotein): 2 nM; inhibition [11]: Dose-dependent effect
COc1ccc(C(=O)Nc2ccc(C(=O)N3CCc4cc(-c5nc6ccccc6[nH]5)sc4-c4ccccc43)cc2)c(N2CC3(CCOCC3)C2)n1,> 14300 nM,0.5 nM,37.8 nM,–
O=C(Nc1ccc(C(=O)N2CCc3cc(-c4nc5cc(Cl)ccc5[nH]4)sc3-c3ccccc32)cc1)c1cccnc1N1CC2(CCOCC2)C1,> 14200 nM,1.6 nM,161 nM,–
O=C(Nc1ccc(C(=O)N2CCc3cc(-c4nc5ccccc5o4)sc3-c3ccccc32)cc1)c1cccnc1N1CC2(CCOCC2)C1,> 14900 nM,56 nM,> 1500 nM,–
O=C(Nc1ccc(C(=O)N2CCc3cc(-c4nc5c(F)cccc5[nH]4)sc3-c3ccccc32)cc1)c1cccnc1N1CC2(CCOCC2)C1,> 14600 nM,1.6 nM,90.9 nM,–
O=C(Nc1ccc(C(=O)N2CCc3cc(-c4nc5cnccc5[nH]4)sc3-c3ccccc32)cc1)c1cccnc1N1CC2(CCOCC2)C1,> 14900 nM,7.6 nM,844 nM,–
CC(C)c1cnc(N2CC3(CCOCC3)C2)c(C(=O)Nc2ccc(C(=O)N3CCc4cc(-c5nc6ccccc6[nH]5)sc4-c4ccccc43)cc2)c1,> 14100 nM,5.7 nM,> 1410 nM,–
Cc1cccc2[nH]c(-c3cc4c(s3)-c3ccccc3N(C(=O)c3ccc(NC(=O)c5cccnc5N5CC6(CCOCC6)C5)cc3)CC4)nc12,> 14600 nM,0.6 nM,52.9 nM,–

# Reference: ChEMBL document CHEMBL4038291, “Discovery of novel benzothienoazepine derivatives as potent inhibitors of respiratory syncytial virus” (Bioorg Med Chem Lett, 2017)
